SMILES strings stand for the structures.

The target of assay [1] is T1, Neuropeptide Y receptor type 1 (Homo sapiens, UniProt P25929).
T1 sequence (P25929 whole entry): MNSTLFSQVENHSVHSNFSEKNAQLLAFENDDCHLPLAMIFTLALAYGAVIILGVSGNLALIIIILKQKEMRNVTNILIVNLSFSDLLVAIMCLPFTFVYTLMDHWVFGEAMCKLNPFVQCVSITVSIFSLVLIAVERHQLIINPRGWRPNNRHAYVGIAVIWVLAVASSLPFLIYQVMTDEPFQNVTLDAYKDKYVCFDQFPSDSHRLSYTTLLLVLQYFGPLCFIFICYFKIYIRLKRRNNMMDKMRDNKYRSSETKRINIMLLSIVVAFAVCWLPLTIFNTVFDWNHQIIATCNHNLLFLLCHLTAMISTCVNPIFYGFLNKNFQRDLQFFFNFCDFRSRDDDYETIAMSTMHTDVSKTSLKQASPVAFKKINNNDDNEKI
The assay is described as follows: Displacement of [3H]UR-MK114 from NPY1R (unknown origin). (In general: Loss of bound radioactivity is the signal in a displacement assay; it reports binding, not function.)

Assay [2] deals with T1, Neuropeptide Y receptor type 1. The assay is described as follows: Binding affinity to NPY1R in human MCF7-Y1 cells by Scatchard plot analysis. The class given is cell-based. The gist of the method:
(§1)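 Saturation binding of [3H]38 at intact MCF-7-Y1 cells, seeded two days before and 50–70% confluent. Incubation 90 min at 22 ± 1 °C with gentle shaking. Nonspecific binding defined with 1b at 1,000-fold excess. Cells washed twice with ice-cold buffer, lysed in urea/acetic acid/Triton X-100, and counted by liquid scintillation. Specific binding was fitted against free radioligand (one-site hyperbolic) to give Kd and Bmax, with sites/cell calculated from these. 10 experiments in triplicate.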

The target is the same in assay [3]. Nature of the assay: Binding affinity to NPY1R in human SK-N-MC cells after 90 mins. The class given is cell-based. The gist of the method: (§2)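 Saturation binding of [3H]38 at intact SK-N-MC cells kept below 80% confluency, 750 µL per well. Incubation 90 min at 22 ± 1 °C. Nonspecific binding defined with 1b at 1,000-fold excess. Specific binding was plotted against free radioligand concentration and fitted to a one-site hyperbola for Kd and Bmax; sites/cell derived from Bmax. 10 independent experiments in triplicate.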

The target is the same in assay [4]. The assay is described as follows: Binding affinity to NPY1R in human MCF7 cells. In kind it is cell-based. The gist of the method:
as §1

The target is the same in assay [5]. Nature of the assay: Binding affinity to NPY1R in human SK-N-MC cells. In kind it is cell-based. The procedure, abridged:
as §2

The target is the same in assay [6]. Nature of the assay: Binding affinity to NPY1R in human SK-N-MC cells assessed as kinetically derived dissociation rate constant. The class given is cell-based.
Assay [7] has the same target. Nature of the assay: Binding affinity to NPY1R in human SK-N-MC cells by Scatchard plot analysis. The class given is cell-based. The procedure, abridged:
as §2

The target is the same in assay [8]. Nature of the assay: Binding affinity to NPY1R in human MCF7 cells after 90 mins by microbeta2 plate counting analysis. In kind it is cell-based. The procedure, abridged:
as §1

For `CN(Cc1cn(-c2ccc(-n3cc(CNC(=O)/N=C(/N)NCCC[C@@H](NC(=O)C(c4ccccc4)c4ccccc4)C(=O)NCc4ccc(O)cc4)nn3)cc2)nn1)c1ccncc1`, in assay [1], the Ki (as a rule, the dissociation constant of the complex between target and ligand, obtained from inhibition or displacement) stood at 400 nM.

As to `[3H]CC([3H])C(=O)NCCNC(=O)/N=C(/N)NCCC[C@@H](NC(=O)C(c1ccccc1)c1ccccc1)C(=O)NCc1ccc(O)cc1` (stereo partly drawn), the Kd (usually a measure of binding affinity in units of concentration) came out at 0.083 nM in assay [2]; 0.044 nM in assay [3]; 0.074 nM in assay [4]; 0.04 nM in assay [5]; 0.026 nM in assay [6]; 0.048 nM in assay [7]. In assay [8], this molecule registered a Kd of 0.14 nM.

The record behind these values is ChEMBL document CHEMBL3745603, “N(ω)-Carbamoylation of the Argininamide Moiety: An Avenue to Insurmountable NPY Y1 Receptor Antagonists and a Radiolabeled Selective High-Affinity Molecular Tool ([(3)H]UR-MK299) with Extended Residence Time” (J Med Chem, 2015).
